# Assay outcomes: PubChem, several laboratories
# Sampled rows, rich in hits. Any-hit rate of the full collection: about 4.1%.
# SMARCA2 activ: increases SMARCA2 function in MMTV reporter cells; MG213 cells, MMTV-luciferase reporter, dexamethasone, overnight; AID 652017; 370,000 tested, 1% active; activation, % at 9.1 µM; in the data active means activation above about 7.8%;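 further: 0% = vehicle wells and 100% = reference activator wells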
# Tb MetRS inh: blocks T. brucei methionyl-tRNA synthetase activity; purified T. brucei MetRS, ATP depletion, Kinase-Glo luminescence; inhibition, % at 11.9 µM; 360,000 tested, 0.4% active; AID 624268;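 active means inhibition above a per-plate cutoff of the control wells' mean inhibition plus 3 SD, cut at about 5.5% in these data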;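 further: 0% = DMSO wells median and 100% = median of wells with control inhibitor compound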
#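 Material: T. brucei methionyl-tRNA synthetase, purified; reagent: substrates ATP, L-methionine and bulk Escherichia coli tRNA; dosing: 11.9 µM single point; timing: 15 min plus 2 h at 25 °C; detection: luminescence of leftover ATP; evaluation: % inhibition; control set: DMSO-only wells as low control; replicates: singlicate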
# AHR act: activators of human aryl hydrocarbon receptor; P35869; AHR-responsive luciferase reporter cells, luminescence; activation, % at 5 µM; 320,000 tested, 2.5% active; in the data active means activation above about 47%;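 further: 0% = vehicle wells and 100% = reference agonist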
# Target sequence (P35869 whole entry, looked up): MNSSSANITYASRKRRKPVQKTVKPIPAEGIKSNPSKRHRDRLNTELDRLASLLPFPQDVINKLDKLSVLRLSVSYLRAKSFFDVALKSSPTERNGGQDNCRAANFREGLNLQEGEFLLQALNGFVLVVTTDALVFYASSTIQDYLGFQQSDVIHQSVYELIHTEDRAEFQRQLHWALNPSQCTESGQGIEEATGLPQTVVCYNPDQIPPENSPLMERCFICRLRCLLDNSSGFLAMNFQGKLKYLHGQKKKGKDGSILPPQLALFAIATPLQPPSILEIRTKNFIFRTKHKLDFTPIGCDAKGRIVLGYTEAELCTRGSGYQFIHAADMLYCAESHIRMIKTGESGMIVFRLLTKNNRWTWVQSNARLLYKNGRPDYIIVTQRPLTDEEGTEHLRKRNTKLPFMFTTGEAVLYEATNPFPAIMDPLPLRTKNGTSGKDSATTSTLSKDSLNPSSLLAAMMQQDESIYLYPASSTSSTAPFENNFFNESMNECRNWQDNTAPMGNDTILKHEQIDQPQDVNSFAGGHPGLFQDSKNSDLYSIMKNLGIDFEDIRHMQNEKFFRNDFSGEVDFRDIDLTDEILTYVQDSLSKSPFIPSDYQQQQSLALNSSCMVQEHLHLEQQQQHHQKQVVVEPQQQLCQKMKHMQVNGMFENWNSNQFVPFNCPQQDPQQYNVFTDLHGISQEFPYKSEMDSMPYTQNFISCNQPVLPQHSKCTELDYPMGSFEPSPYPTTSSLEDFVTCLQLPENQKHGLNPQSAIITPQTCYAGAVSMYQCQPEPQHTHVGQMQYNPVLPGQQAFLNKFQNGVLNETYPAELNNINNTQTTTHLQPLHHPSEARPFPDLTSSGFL
# H9c2 TAG inh: inhibitors of triacylglycerol accumulation; H9c2 cells, Nile Red lipid (TAG) fluorescence; cells loaded with 200 µM oleic acid; inhibition, % at 12.5 µM; 230,000 tested, 0.66% active;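 active means pattern-corrected inhibition of lipid staining of at least 50% with the nuclear-stain viability signal not falling by more than 50%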;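 further: 0% = DMSO wells and 100% = triacsin C control wells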
# Efflux pump inh: antifungal efflux pump inhibition, Nile Red retention. 330,000 tested, 0.44% active. S. cerevisiae Candida pump triplex. inhibition, % at 10 µM. AID 485275;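 active means plate passing quality check with inhibition over a set limit, or well fluorescence over plate mean plus 4 SD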;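 further: Nile Red retained in pooled yeast measured as flow cytometry median fluorescence; 0% = buffer negative control and 100% = Enniatin B positive control; higher means more Nile Red kept so more efflux inhibition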
# AHR act cf: human AHR activation, confirmation; shares compounds with AHR act; human cells, AHR-responsive luciferase reporter, luminescence; activation, % at 9 µM; 2,300 tested, 87% active; in the data active means activation above about 49%;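 further: HepG2 hepatoma cells carrying a DRE-driven firefly luciferase reporter; 0% = vehicle wells and 100% = reference agonist wells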
# PXR counter: activates human PXR in AHR activator counter-screen. shares compounds with AHR act. cell-based PXR reporter, luciferase luminescence. activation, % at 11.6 µM. 2,300 tested, 88% active; in the data active means activation above about 11%;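 further: human hepatoma DPX-2 cells expressing full-length human PXR; 0% = DMSO and 100% = reference agonist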
# The depositor's hits bear a star; . = no result shown.
SMILES,SMARCA2 activ,Tb MetRS inh,AHR act,H9c2 TAG inh,Efflux pump inh,AHR act cf,PXR counter
COC(=O)N1C[C@H](O)[C@H](O)C[C@@H]1c1ccccc1Br,5,.,.,.,.,.,.
COC(=O)[C@H](CC(C)C)N(Cc1cn(Cc2ccccc2)nn1)S(=O)(=O)c1ccc(F)cc1Br,-6,.,.,.,.,.,.
Cc1cccc(Nc2ncnc(N)c2[N+](=O)[O-])n1,-3,0,0,3,0,.,.
C=CCn1c(O)c(N=NC(=S)Nc2cccc(C)c2)c2ccccc21,-6,-1,123*,.,0,78*,59*
CC12CCC(=O)N1C(C(=O)Nc1nc3ccc(Cl)cc3s1)CS2 (stereo unspecified),1,0,127*,15,0,110*,65*
CON/C=C(\C=Nc1ccc(C(F)(F)F)cc1)c1ncc(C(F)(F)F)cc1Cl,-2,0,108*,-4,0,103*,31*
O=C(Nc1ccc2c(c1)OCO2)c1ccncc1,2,0,103*,-14,0,74*,.
CCn1nc(C(=O)Nc2cccc3ccccc23)c(Cl)c1Cl,1,0,85*,8,0,95*,17*
COc1cccc(-c2cnc3c(NC=O)cc(-c4ccc(O)c(OC)c4)cn23)c1,4,0,.,4,.,.,.
O=c1[nH]cnc2c1sc1nc(C(F)F)cc(-c3ccccc3)c12,3,0,106*,9,0,76*,10*
Cc1ccc2cc3cc(C(=O)NCCCN4CCCC4)oc3nc2c1,-1,0,6,.,0,.,.
Clc1ccc([C@H]2OC[C@@]3(CNCCN4CCOCC4)CS[C@H](c4ccc(Cl)cc4)N23)cc1,-3,.,.,.,.,.,.
O=C(Cn1c(O)c(/C=C2\C=Nc3ccccc32)sc1=O)N1CCOCC1,1,0,1,0,0,.,.
N=C(N)N=Nc1c(O)[nH]c2ccc(Br)cc12,0,0,93*,25,0,88*,28*
Cc1ccc(NC(=O)c2oc3ccccc3c2NC(=O)C2CC2)cc1,-3,0,122*,.,0,65*,32*
COc1ccc(OCc2cc(C(=O)N3CCCC(OC)C3)no2)c2ccccc12 (stereo unspecified),2,0,36,4,0,.,.
CCOC(=O)CC[C@@H]1CC[C@]2(CCCN(Cc3nccn3C)C2)O1,-4,.,.,.,.,.,.
C/C(=N\OC(=O)NC(C)C)c1sc(-c2ccc(Cl)cc2)nc1C,4,0,109*,-10,0,104*,17*
CN(C)c1ccc(Nc2nc(N)c([N+](=O)[O-])c(N3CCOCC3)n2)cc1,2,-1,82*,.,0,68*,39*
Cc1c(=O)n(OCc2ccccc2F)c2ccccc2[n+]1[O-],7,-1,94*,-10,0,139*,26*
COc1ccc(Cc2c(-c3ccc(OC)c(OC)c3)nc3ccc(C)cn23)c(C)c1,-3,-1,.,.,.,.,.
O=C(CSc1nnc(-c2ccccn2)n1-c1ccccc1)Nc1ccccc1-c1ccccc1,-6,.,.,.,.,.,.
Nc1nc(-c2ccccc2)c(N=Nc2ccc(Cl)cc2)s1,-1,-2,120*,.,0,88*,14*
COc1cc(NC(=O)C/C(C)=N/NC(=O)C2CCCCC2)c(OC)cc1Cl,-1,0,105*,.,0,14,9
Cn1c(=O)c2nc(-c3ccccc3)oc2c2ccccc21,2,-1,104*,7,0,120*,22*
SMILES,SMARCA2 activ,Tb MetRS inh,AHR act,H9c2 TAG inh,Efflux pump inh,AHR act cf,PXR counter
O=C(CCN1C(=O)/C(=C/c2ccccc2)SC1=S)NNC(=O)c1ccncc1,2,-1,120*,12,0,15,5
Nc1[nH]c(C(=O)c2ccccc2)c(-c2ccc3ccccc3c2)c1C(=O)NC1CC1,-1,.,.,.,.,.,.
C[C@H](CO)N1C[C@H](C)[C@@H](CN(C)C(=O)c2ccc(N3CCN(C)CC3)cc2)OCc2cn(nn2)CCCC1=O,-2,.,.,.,.,.,.
C(=N\Nc1nc2ccccc2s1)/c1ccco1,0,-1,103*,.,0,105*,30*
COCCn1c(SCC(=O)Nc2ccc(C(C)=O)cc2)nc2c([nH]c3ccccc32)c1=O,-3,0,41,25,0,.,.
O=C(OCCN1CCN(C2CN(Cc3cn(Cc4cccc(F)c4)nn3)S(=O)(=O)C2)CC1)c1cc2ccccc2o1 (stereo unspecified),3,.,.,.,.,.,.
COc1cc(NC(=O)C2CCCC2)c(OC)cc1Cl,2,-2,7,-37,0,.,.
COc1cc(Cl)ccc1OCc1cc(C(=O)NCc2cc(C(C)C)no2)no1,7,0,115*,2,0,105*,45*
C#CCCCN([C@@H](CC(C)C)C(=O)OC)S(=O)(=O)c1ccccc1Br,-4,.,.,.,.,.,.
Cc1ccc(SCC(=O)c2c(C)[nH]c3ccccc23)cc1,-2,0,43,.,0,.,.
CC1=NN(C(N)=S)C(=O)C1N=Nc1cccc(Cl)c1 (stereo unspecified),2,0,85*,.,0,148*,27*
Cn1c(N)c(C(=O)Nc2ccccc2F)sc1=S,-4,-1,115*,-4,0,105*,.
NC(=O)c1oc2ccccc2c1NC(=O)c1ccc(F)cc1,-2,-1,106*,8,0,77*,.
O=C(N/N=C/c1c[nH]c2ccccc12)C1COc2ccccc2O1 (stereo unspecified),-1,0,92*,.,0,72*,.
C(=N\Nc1ncnc2sc3c(c12)CCC3)/c1ccncc1,-1,2,81*,2,0,124*,29*
C=CCCC(=O)Nc1nc(C)c(-c2csc(Nc3ccccc3OC)n2)s1,0,0,101*,27,0,65*,31*
Cc1onc(-c2ccc(Cl)cc2)c1-c1ccn(S(=O)(=O)c2ccccc2)n1,-6,.,.,.,.,.,.
COc1ccc(-c2noc(-c3ccccc3-c3ccccc3)n2)cc1,-2,-1,-6,-17,0,.,.
O=C(N/N=C/c1c(Cl)cccc1Cl)c1ccc(F)cc1,1,0,16,.,0,.,.
COc1ccc(/C=N/Nc2nc(N)cc(Cl)n2)cc1OC,2,-1,89*,8,0,72*,16*
CNC(=S)NNC(=O)c1sccc1OCc1ccc(Cl)cc1Cl,-2,0,0,-15,0,.,.
O=S(=O)(Nc1ccc(N=Nc2ccc(O)c3ccccc23)cc1)c1ccccc1,-4,0,39,.,0,.,.
Cc1cccc(OC(C)CCN2CCC(C(O)(c3ccccc3)c3ccccc3)CC2)c1 (stereo unspecified),-5,.,.,.,.,.,.
